Test results as given in ChEMBL document CHEMBL1208680, “Synthesis and cytotoxicity screening of substituted isobenzofuranones designed from anacardic acids” (Eur J Med Chem, 2010).
Values after ≈ are worked out from the molar mass of the structure shown. Active and inactive are the calls of the source. The rule behind the calls is not given here.

Key:
MDA-MB-435 = assay: Cytotoxicity against human MDA-MB-435 cells after 72 hrs by MTT assay; type: functional, cell-based; conditions: MDA-MB-435, 72 h
Outline: (§1)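 Cell lines obtained from NCI, kept in RPMI 1640 with 10% FBS, 2 mM glutamine and penicillin/streptomycin at 37 °C, 5% CO2. Seeding: HL-60 0.3 × 10⁶, SF295 0.6 × 10⁵, MDA-MB435 0.1 × 10⁶ cells/mL. Compounds were added 24 h after seeding at 0.39–25.00 in 0.1% DMSO and left for 72 h. MTT at 0.5 mg/mL was added for 3 h, formazan dissolved in DMSO, absorbance read at 595 nm. IC50 by non-linear regression, triplicate, two independent experiments. Doxorubicin served as positive control.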

SF-295 = assay: Cytotoxicity against human SF295 cells after 72 hrs by MTT assay; type: functional, cell-based; conditions: SF-295, 72 h; outline: as §1
PBMC = assay: Cytotoxicity against human PBMC after 72 hrs by Alamar blue assay; type: cell-based
Outline: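 PBMC were isolated from heparinized blood of healthy donors on Histopaque-1077 and cultured in RPMI 1640 with 20% FBS plus 2% phytohaemagglutinin. Compounds were added after 24 h at 0.39–25.00 in 0.1% DMSO for 72 h. Alamar Blue was added 24 h before the end. Absorbance at 570 and 595 nm was converted to % reduced. IC50 by non-linear regression, triplicate, two independent experiments.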

HL-60 [1] = assay: Cytotoxicity against human HL60 cells after 72 hrs by MTT assay; type: functional, cell-based; conditions: HL-60, 72 h; outline: as §1
HL-60 [2] = assay: Cytotoxicity against human HL60 cells assessed as cell viability by BrdU incorporation assay; type: functional, cell-based
Outline: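 HL-60 cells at 0.3 × 10⁶ cells/mL were treated for 24 h, with BrdU added for the final 3 h. Cytospin slides were stained by peroxidase immunocytochemistry with diaminobenzidine and haematoxylin counterstain. Two hundred cells per sample were scored for % BrdU-positive. Vehicle was 0.1% DMSO and the positive control doxorubicin. Mean ± S.E.M. from three independent experiments in triplicate.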

HL-60 [3] = assay: Induction of apoptosis in human HL60 cells assessed as increase in DNA strand breaks after 12 hrs by Comet assay; type: functional, cell-based
Outline: (§2)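 Alkaline comet assay on HL-60 cells exposed for 3, 6, 12 or 24 h. Lysis at pH 10, 4 °C, at least 1 h. Unwinding for 20 min in 300 mM NaOH/1 mM EDTA (pH >13), then electrophoresis at 0.81 V/cm for 20 min, 4 °C. Tail classes 0–4 were scored visually on 300 cells and converted to a damage index of 0–400. Vehicle was 0.1% DMSO.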

HL-60 [4] = assay: Induction of apoptosis in human HL60 cells assessed as reduction of cells in intact membrane at 6 ug/ml by AO/BE staining; type: functional, cell-based
HL-60 [5] = assay: Induction of apoptosis in human HL60 cells assessed as increase in DNA double strand breaks after 24 hrs by Comet assay; type: functional, cell-based
Outline: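 Neutral comet assay on HL-60 cells treated for 24 h at 6. Electrophoresis in 100 mM Tris/300 mM sodium acetate, pH 8.5, after 60 min equilibration, then 60 min at 0.5 V/cm. Damage index was scored visually. Vehicle was 0.1% DMSO.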

HL-60 [6] = assay: Induction of apoptosis in human HL60 cells assessed as reduction in viable cells after 24 hrs; type: functional, cell-based
Outline: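 HL-60 cells were exposed for 24 h. Cells were stained with acridine orange and ethidium bromide (each 100 in PBS) and examined by fluorescence microscopy, 300 cells counted per point. Vehicle was 0.1% DMSO; doxorubicin was the positive control. Three independent experiments in triplicate, ANOVA with Newman-Keuls test.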

HL-60 [7] = assay: Induction of apoptosis in human HL60 cells assessed as increase in DNA damage after 24 hrs by Comet assay; type: functional, cell-based; outline: as §2
HL-60 [8] = assay: Induction of apoptosis in human HL60 cells assessed as increase in DNA damage by Comet assay; type: functional, cell-based; conditions: TDE = time-dependent effect; outline: as §2
HL-60 [9] = assay: Induction of apoptosis in human HL60 cells assessed as reduction of cells in intact membrane at 3 ug/ml by AO/BE staining; type: functional, cell-based

| SMILES | IC50 (MDA-MB-435) [µg/mL] | IC50 (SF-295) [µg/mL] | IC50 (PBMC) [µg/mL] | IC50 (HL-60 [1]) [µg/mL] | Activity (HL-60 [2]) | Activity (HL-60 [3]) | Activity (HL-60 [4]) | Activity (HL-60 [5]) | Activity (HL-60 [6]) | Activity (HL-60 [7]) | Activity (HL-60 [8]) | Activity (HL-60 [9]) |
| --- | --- | --- | --- | --- | --- | --- | --- | --- | --- | --- | --- | --- |
| COc1cccc2c1C(=O)c1c(O)c3c(c(O)c1C2=O)C[C@@](O)(C(=O)CO)C[C@@H]3O[C@H]1C[C@H](N)[C@H](O)[C@H](C)O1 [DOXORUBICIN] | 0.03 (≈ 0.0552 µM) | 0.04 (≈ 0.0736 µM) | – | – | – | – | – | – | – | – | – | – |
| CCCCCCCCCCCCCCCc1cccc(OC)c1C(=O)OC | > 25 | > 25 | > 25 | > 25 | – | – | – | – | – | – | – | – |
| CCCCCCCCCCCCCCC(Br)c1cccc(OC)c1C(=O)OC (stereo unspecified) | > 25 | > 25 | > 25 | > 25 | – | – | – | – | – | – | – | – |
| CCCCCCCCCCCCCC(O)C1OC(=O)c2c(OC)cccc21 (racemic) | 12.3 (≈ 32.6 µM) | > 25 | > 25 | 21 (≈ 55.8 µM) | Active | Active | Active | – | – | – | – | – |
| CCCCCCCCCCCCCC(=O)C1OC(=O)c2c(OC)cccc21 (racemic) | 8.7 (≈ 23.2 µM) | 10.1 (≈ 26.9 µM) | 14.5 (≈ 38.7 µM) | 3.24 (≈ 8.65 µM) | inactive | – | Active | Active | Dose-dependent effect | Dose-dependent effect | tde | Active |
| CCCCCCCCCCCCC/C=C/c1cccc(OC)c1C(=O)OC | 3.31 (≈ 8.84 µM) | 12.8 (≈ 34.3 µM) | 19.8 (≈ 52.9 µM) | 9.96 (≈ 26.6 µM) | Active | Active | Active | – | Dose-dependent effect | – | – | – |
